The target in one experiment is Beta-secretase 1 (Homo sapiens, UniProt P56817). Nature of the experiment: Inhibition of recombinant beta-secretase 1.
Experiment [1] is described as follows: Inhibition of beta-secretase in neuroblastoma cells assessed as inhibition of amyloid beta production. The settings on record: Homo sapiens. Format: cell-based. Put shortly:
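Cell-based assay in neuroblastoma cells. IC50 is reported as an average value.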

We go through 16 compounds from ChEMBL document CHEMBL2062429, “Structure-based design, synthesis, and biological evaluation of dihydroquinazoline-derived potent β-secretase inhibitors” (Bioorg Med Chem Lett, 2012).

Chain of Beta-secretase 1 (P56817 whole entry): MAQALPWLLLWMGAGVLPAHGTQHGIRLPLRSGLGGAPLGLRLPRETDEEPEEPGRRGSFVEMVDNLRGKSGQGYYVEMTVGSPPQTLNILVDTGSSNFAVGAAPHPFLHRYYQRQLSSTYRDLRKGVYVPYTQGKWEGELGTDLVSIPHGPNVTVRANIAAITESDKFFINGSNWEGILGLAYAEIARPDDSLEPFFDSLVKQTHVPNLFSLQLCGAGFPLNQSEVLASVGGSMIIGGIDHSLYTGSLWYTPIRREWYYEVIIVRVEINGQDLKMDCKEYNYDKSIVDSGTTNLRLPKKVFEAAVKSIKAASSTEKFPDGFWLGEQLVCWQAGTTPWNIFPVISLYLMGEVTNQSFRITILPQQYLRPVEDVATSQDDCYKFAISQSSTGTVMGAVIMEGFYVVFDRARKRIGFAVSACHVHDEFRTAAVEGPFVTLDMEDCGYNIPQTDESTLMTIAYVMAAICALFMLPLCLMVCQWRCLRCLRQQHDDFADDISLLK

Regarding `Cc1nc(CCN(C(=O)CC[C@@H](C2CCCCC2)N2Cc3cc(Oc4ccccc4)ccc3N=C2N)C2CCCCC2)cs1`, at Beta-secretase 1, the Ki was determined as 0.106 µM. On to `CN(C(=O)CC[C@@H](c1ccccc1)N1Cc2cc(Oc3ccccc3)ccc2N=C1N)C1CCCCC1`, for which the Ki at Beta-secretase 1 was 0.164 µM. Besides, in experiment [1], the IC50 stood at 0.482 µM. `CN(C(=O)OC[C@@H](c1ccccc1)N1Cc2cc(Oc3ccccc3)ccc2N=C1N)C1CCCCC1`: on Beta-secretase 1, the Ki is 0.783 µM. In addition, in experiment [1], the IC50 was 3.4 µM.

As to `CN(C(=O)OC[C@@H](C1CCCCC1)N1Cc2cc(Oc3ccccc3)ccc2N=C1N)C1CCCCC1`, the inhibition constant Ki at Beta-secretase 1 is 0.0375 µM. On to `NC1=Nc2ccc(Oc3ccccc3)cc2CN1[C@@H](COC(=O)NC1CCCCC1)C1CCCCC1`, for which the Ki on Beta-secretase 1 came out at 0.06 µM. With `CN(C(=O)CC[C@@H]([C@H]1CCCOC1)N1Cc2cc(Oc3ccccc3)ccc2N=C1N)C1CCCCC1`, the Ki at Beta-secretase 1 worked out at 0.122 µM. For the compound `Cc1nc(CN(C(=O)OC[C@@H](C2CCCCC2)N2Cc3cc(Oc4ccccc4)ccc3N=C2N)C2CCCCC2)cs1`, the Ki on Beta-secretase 1 was 1.46 µM. For `Cc1nc(CN(C(=O)CC[C@@H](C2CCCCC2)N2Cc3cc(Oc4ccccc4)ccc3N=C2N)C2CCCCC2)cs1`, the Ki on Beta-secretase 1 came to 0.079 µM. The IC50 in experiment [1] was 0.39 µM. Consider `Cc1nc(C(C)N(C(=O)CC[C@@H](C2CCCCC2)N2Cc3cc(Oc4ccccc4)ccc3N=C2N)C2CCCCC2)cs1` (stereo partly drawn), for which the Ki on Beta-secretase 1 was found to be 0.104 µM. Consider `CC(C)c1nc(CN(C(=O)CC[C@@H](C2CCCCC2)N2Cc3cc(Oc4ccccc4)ccc3N=C2N)C2CCCCC2)cs1`, for which the Ki at Beta-secretase 1 stood at 0.144 µM.

Take `COCc1nc(CN(C(=O)CC[C@@H](C2CCCCC2)N2Cc3cc(Oc4ccccc4)ccc3N=C2N)C2CCCCC2)cs1`: the Ki on Beta-secretase 1 worked out at 0.013 µM. In experiment [1], the IC50 was 0.021 µM. Take `Cn1cc(CN(C(=O)CC[C@@H](C2CCCCC2)N2Cc3cc(Oc4ccccc4)ccc3N=C2N)C2CCCCC2)cn1`: at Beta-secretase 1, the Ki is 0.011 µM. For the same compound, the IC50 in experiment [1] was 0.023 µM. In the case of `NC1=Nc2ccc(Oc3ccccc3)cc2CN1[C@@H](CCC(=O)N(Cc1cn[nH]c1)C1CCCCC1)C1CCCCC1`, the Ki at Beta-secretase 1 came out at 0.023 µM. As for `Cc1[nH]ncc1CN(C(=O)CC[C@@H](C1CCCCC1)N1Cc2cc(Oc3ccccc3)ccc2N=C1N)C1CCCCC1`, on Beta-secretase 1, the Ki amounted to 0.039 µM. In addition, the IC50 in experiment [1] came to 0.051 µM. With `CN(C(=O)CC[C@@H](C1CCCCC1)N1Cc2cc(Oc3ccccc3)ccc2N=C1N)C1CCCCC1`, the IC50 in experiment [1] was determined as 0.071 µM. `CN(C(=O)OC[C@@H](C1CCCOC1)N1Cc2cc(Oc3ccccc3)ccc2N=C1N)C1CCCCC1` (mixture of isomers): the Ki on Beta-secretase 1 amounted to 0.104 µM. The IC50 in experiment [1] worked out at 1.1 µM.

The Ki is a dissociation constant, usually derived from enzyme kinetics or from competition with a known ligand. As a reminder, the IC50 is the concentration at which inhibition is half-maximal.
